# Source: ChEMBL document CHEMBL5532647, “Design, synthesis, ADME and biological evaluation of benzylpiperidine and benzylpiperazine derivatives as novel reversible monoacylglycerol lipase (MAGL) inhibitors” (Eur J Med Chem, 2024)
# Calls of active or inactive are those of the source. No cut-off for these calls is given here.
# Tests used:
# [1] = molecular target: T1, Monoglyceride lipase (Homo sapiens) (UniProt Q99685); test: Reversible inhibition of human recombinant MAGL using 4-nitrophenylacetate as substrate incubated for 15 mins in presence of DTT by microplate reader analysis
# T1 sequence (whole entry): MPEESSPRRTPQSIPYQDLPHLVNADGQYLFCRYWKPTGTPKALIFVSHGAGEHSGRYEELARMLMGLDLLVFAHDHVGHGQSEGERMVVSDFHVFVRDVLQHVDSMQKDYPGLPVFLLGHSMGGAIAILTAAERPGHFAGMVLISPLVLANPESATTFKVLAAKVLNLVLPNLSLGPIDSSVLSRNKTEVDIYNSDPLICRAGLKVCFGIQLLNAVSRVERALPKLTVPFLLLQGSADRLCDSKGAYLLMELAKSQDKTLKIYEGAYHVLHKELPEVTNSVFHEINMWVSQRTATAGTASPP
# Summary of the method: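 Human recombinant MAGL (11 ng/well) in 10 mM Tris, pH 7.2, with 1 mM EDTA and 0.1 mg/mL BSA, at room temperature. Compound plus 4-NPA incubated 15 min with 10 μM DTT before enzyme addition. Compound final 320–0.02 nM. Absorbance at 405 nm after 30 min, blank-subtracted. IC50 from sigmoidal dose–response fit.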
# [2] = molecular target: T1, Monoglyceride lipase (Homo sapiens); test: Reversible inhibition of human recombinant MAGL using 4-nitrophenylacetate as substrate at 8 nM incubated for 15 mins by microplate reader analysis
# Summary of the method: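 Human recombinant MAGL (880 ng in Tris buffer, pH 7.2) incubated 60 min at room temperature with compound at 320 nM in the mixture, then diluted 40-fold in buffer. After 15 min, reaction started with 4-NPA 500 μM (stock added). Activity read at 405 nm after 30 min. Undiluted comparison run at 320 nM and 8 nM.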
# [3] = molecular target: T2, Monoglyceride lipase (Homo sapiens, UniProt Q99685); test: Reversible inhibition of MAGL in human U-937 cells using 2-oleoylglycerol as substrate preincubated with compound for 30 mins followed by substrate addition and measured after 5 mins; assay type: cell-based
# T2 sequence (Q99685 whole entry): T1 sequence (whole entry)
# Summary of the method: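 Intact U937 cells co-incubated with compound for 30 min. Then 10 μM 2-oleoylglycerol plus 1.0 nM [3H]2-OG tracer added for a further 5 min at 37 °C. JZL-184 (1 μM) served as full-inhibition control. Two independent experiments in triplicate. IC50 given as mean (95% CI).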
# [4] = molecular target: T3, Monoacylglycerol lipase ABHD6 (Homo sapiens) (UniProt Q9BV23); test: Inhibition of human ABHD6 transfected in HEK293 cells at 10 uM preincubated with compound for 30 mins followed by 2-OG addition and measured after 5 mins by liquid scintillation spectroscopy; assay type: cell-based; conditions: time 35.0 min
# T3 sequence (whole entry): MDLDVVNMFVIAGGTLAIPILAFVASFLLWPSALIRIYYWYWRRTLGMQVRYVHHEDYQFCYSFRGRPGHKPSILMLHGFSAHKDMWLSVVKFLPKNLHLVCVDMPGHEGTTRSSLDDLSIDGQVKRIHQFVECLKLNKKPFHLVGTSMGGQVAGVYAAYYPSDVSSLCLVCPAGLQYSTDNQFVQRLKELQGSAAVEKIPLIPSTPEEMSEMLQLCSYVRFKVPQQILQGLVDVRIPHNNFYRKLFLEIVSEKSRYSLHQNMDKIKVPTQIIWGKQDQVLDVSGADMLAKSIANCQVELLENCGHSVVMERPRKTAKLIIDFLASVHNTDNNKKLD
# Summary of the method: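 Homogenates (40 μg) of HEK293 cells stably transfected with hABHD6 or hABHD12. Compound 10 μM preincubated 30 min at 37 °C, 500 rpm, in Tris/EDTA buffer with 0.1% fatty acid-free BSA, pH 7.6. Controls: WWL70 10 μM or THL 20 μM; DMSO vehicle. 2-OG 10 μM added for 5 min at 37 °C. Stopped with ice-cold CHCl3:MeOH; aqueous phase counted. No-enzyme blanks used; non-transfected HEK293 hydrolysis subtracted.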
# [5] = molecular target: T4, Fatty-acid amide hydrolase 1 (Mus musculus) (UniProt O08914); test: Inhibition of mouse brain FAAH at 10 uM incubated with compound for 25 mins by TAMRA-FP probe based SDS-PAGE analysis; assay type: tissue-based
# T4 sequence (whole entry): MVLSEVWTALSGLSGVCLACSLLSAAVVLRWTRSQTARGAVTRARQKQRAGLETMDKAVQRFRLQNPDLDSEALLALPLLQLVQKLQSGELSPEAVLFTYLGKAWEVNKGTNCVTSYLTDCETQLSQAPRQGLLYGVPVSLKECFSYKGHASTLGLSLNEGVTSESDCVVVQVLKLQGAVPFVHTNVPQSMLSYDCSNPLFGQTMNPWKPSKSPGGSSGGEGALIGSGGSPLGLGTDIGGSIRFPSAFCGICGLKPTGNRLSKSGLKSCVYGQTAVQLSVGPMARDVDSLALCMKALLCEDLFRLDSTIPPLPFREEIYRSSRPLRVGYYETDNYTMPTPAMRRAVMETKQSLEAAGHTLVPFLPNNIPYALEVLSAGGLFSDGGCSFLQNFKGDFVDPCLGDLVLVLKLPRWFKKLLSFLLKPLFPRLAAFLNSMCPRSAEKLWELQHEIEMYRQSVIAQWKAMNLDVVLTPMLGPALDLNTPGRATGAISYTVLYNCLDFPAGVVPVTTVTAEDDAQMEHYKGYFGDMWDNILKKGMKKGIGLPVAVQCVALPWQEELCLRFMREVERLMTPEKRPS
# Summary of the method: (§1)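 Mouse brain membranes (2 mg/mL final, in PBS) preincubated 25 min at 25 °C with test compound (10 μM final) or DMSO vehicle. Controls: JZL-184, URB597 4 μM, WWL70 10 μM, THL, MAFP 5 μM. TAMRA-FP 125 nM final added for 5 min at 25 °C. Reaction stopped with Laemmli buffer, 3 min at 25 °C then 10 min at 90 °C. Separation by 10% SDS-PAGE, fluorescence scanning, three independent experiments.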
# [6] = molecular target: T5, Lysophosphatidylserine lipase ABHD12 (Mus musculus) (UniProt Q99LR1); test: Inhibition of mouse brain ABHD12 at 10 uM incubated with compound for 25 mins by TAMRA-FP probe based SDS-PAGE analysis; assay type: tissue-based; summary of the method: as §1
# T5 sequence (whole entry): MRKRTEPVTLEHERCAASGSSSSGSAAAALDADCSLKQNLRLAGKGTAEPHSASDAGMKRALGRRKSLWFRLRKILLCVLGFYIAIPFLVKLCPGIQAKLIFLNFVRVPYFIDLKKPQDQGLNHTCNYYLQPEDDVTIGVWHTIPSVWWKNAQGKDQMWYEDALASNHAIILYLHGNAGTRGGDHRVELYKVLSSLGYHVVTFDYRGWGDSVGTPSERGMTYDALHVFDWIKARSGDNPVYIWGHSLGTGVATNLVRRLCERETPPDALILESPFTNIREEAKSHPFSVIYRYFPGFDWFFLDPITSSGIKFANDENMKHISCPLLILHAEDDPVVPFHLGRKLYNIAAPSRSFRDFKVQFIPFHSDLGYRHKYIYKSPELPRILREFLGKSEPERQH
Structure (SMILES),inhibition [1],inhibition [2],IC50 [3],inhibition [4],inhibition [5],inhibition [6]
O=C(c1cc(O)ccc1F)N1CCC(Cc2cccc(Sc3cc(C(F)(F)F)ccn3)c2)CC1,inactive,Active,199 nM,inactive,inactive,inactive
O=C(c1cc(O)ccc1F)N1CCN(Cc2cccc(Sc3cc(C(F)(F)F)ccn3)c2)CC1,inactive,Active,489 nM,inactive,inactive,inactive
O=C(c1cccc(O)c1)N1CCC(Cc2cccc(Sc3cc(C(F)(F)F)ccn3)c2)CC1,inactive,Active,197 nM,inactive,inactive,inactive
O=C(c1cccc(O)c1)N1CCC(Cc2ccc(F)c(Sc3cc(C(F)(F)F)ccn3)c2)CC1,inactive,Active,193 nM,inactive,inactive,inactive
